Compound activity deposited in PubChem by several laboratories.
UHRF1 binding – blocks human UHRF1 binding to methylated DNA; Q96T88; UHRF1 binding to methylated oligo, TR-FRET; inhibition, % at 4.4 µM; 370,000 tested, 0.75% active; in the data active = inhibition above about 21%;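 note: UHRF1 SRA domain binding a hemimethylated CpG hairpin DNA probe; 0% = median of test compound wells and 100% = reference inhibitor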
Arr AP2 block – inhibitors of human beta-arrestin and AP2 interaction | FITC-arrestin peptide / GST-AP2 beads, flow cytometry; AP2 beta2 appendage carries R879A mutation | inhibition, % at 10 µM | 340,000 tested, 0.31% active | AID 504490;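 active = inhibition above a set limit, near 3 SD of compounds lacking own fluorescence, cut at about 54% in these data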;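 note: plate controls were DMSO wells for no effect and 5 µM unlabelled arrestin peptide for full effect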
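System: GST-AP2 R879A glutathione beads. Medium: PBS with 0.05% Tween 20 and 0.1% BSA. Also added: FITC-arrestin peptide, 50 nM. Incubation: 12 min plus 1 h, RT. Measured by: high-throughput flow cytometry of beads, ex 488, em 535 nm. Evaluation: percent drop in bead-associated FITC signal.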
Beta2AR agonist – human beta-2 adrenergic receptor agonism by FAP. P07550. Am2.2-beta2AR cells, FAP receptor internalization, flow cytometry. response, % (concentration not given with the values). 340,000 tested, 0.43% active;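 active = response above a set limit, near 3 SD of response in nonfluorescent compounds, cut at about 42% in these data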
ABHD5-PLIN5 inh – blocks binding of human ABHD5 to perilipin-5; Q00G26+Q8WTS1; 360,000 tested, 0.78% active; inhibition, % at 4 µM; Split G. princeps luciferase complementation, luminescence, 4 h;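 active = inhibition above the mean inhibition across every tested compound plus 3 SD, cut at about 22% in these data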;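 note: 0% = DMSO only wells and the 100% control is not disclosed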
Rin1 Abl inh – inhibitors of human Rin1-Abl protein interaction. P00519+Q13671. TR-FRET Rin1/Abl binding, biochemical. inhibition, % at 7.35 µM. 360,000 tested, 0.4% active; in the data active = inhibition above about 5%, passing the limit was not always enough
MBD2 DNA inh – MBD2-methylated oligo binding inhibition | 370,000 tested, 0.31% active | TR-FRET, MBD2 binding to methylated oligonucleotide | inhibition, % at 4.4 µM | Q9UBB5 | AID 686964; in the data active = inhibition above about 13%
B2AR ag CP1 – agonists of human beta-2 adrenergic receptor | percent response (surface receptor), % at 10 µM | AID 540358 | shares compounds with Beta2AR agonist | 1,100 tested, 25% active | Am2.2-beta2AR cells, FAP surface receptor, flow cytometry; hits give low values;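 active = surface receptor percent response at or below 58%, roughly 3 SD from nonfluorescent compounds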
B2AR FAP counter – flagged in Am2.2 fluorescence counterscreen for beta-2AR agonists; shares compounds with Beta2AR agonist; calls only at 10 µM; Am2.2 cells, FAP fluorogen flow cytometry; hits give low values; 1,100 tested, under 10 active;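 active = percent response below a set limit in fluorescence channel 1 and below 50% in channel 8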
Active calls of the source: *; i = inactive; / = not tested or not shown. Sampled rows, rich in hits. Any-hit rate of the full collection: about 2.5%.

SMILES	UHRF1 binding	Arr AP2 block	Beta2AR agonist	ABHD5-PLIN5 inh	Rin1 Abl inh	MBD2 DNA inh	B2AR ag CP1	B2AR FAP counter
O[C@@H](CNC[C@H](O)c1ccccc1)c1ccccc1	3	-3	-10	5	-3	2	111	i
Cc1nc2cc(N3CCOCC3)c(NC(=O)C3CC3)cc2c(=O)n1Cc1ccccc1	16	2	49*	-5	-1	8	65	i
COc1ccc(C(C(=O)Nc2ccc3c(c2)OCCO3)n2c(=O)c(-c3cc4ccccc4[nH]3)nc3ccccc32)cc1 (centres undefined)	-1	/	/	18	/	3	/	/
CCN(CC)S(=O)(=O)c1cc(NC(=O)C2=COCCO2)ccc1Cl	3	33	115*	-1	-2	-1	24*	i
COc1ccc(CC(=O)Nc2cccc(-c3nnc(-c4ccc(C)cc4)o3)c2)cc1OC	5	0	50*	1	-5	4	107	i
COC(=O)[C@]12CCCCC=C1N(Cc1ccc(OC)cc1)C(=O)[C@@H]2CC(=O)N1CCCCC1	2	/	/	/	/	-3	/	/
CCOc1ccc(CN(C)c2nc(-c3cccnc3)nc3ccccc23)cc1OC	3	5	-3	3	-1	3	129	i
COc1ccc(Cl)c2sc(N(CCN(C)C)C(=O)c3ccc4c(c3)OCCO4)nc12	2	-2	44*	8	1	3	128	i
CC1CCCN(c2ccc([N+](=O)[O-])cc2C(=O)c2ccccc2)C1 (centres undefined)	-5	6	42*	4	-1	-9	49*	i
COc1ccc2c(c1C(=O)/C=C/c1ccccc1)OC(C)(C)C=C2	2	/	/	/	/	10	/	/
CC1=CC2(C(Cc3ccccc3)N(CC3CC3)C(=NC(=O)c3ccccc3)N2C(=O)OCc2ccccc2)n2c(=O)n(-c3ccccc3)c(=O)n2C1 (centres undefined)	2	/	/	/	/	-3	/	/
Cc1ccc(NC(=O)CSc2nnc(-c3cccnc3)n2Cc2ccco2)cc1C	-1	/	/	/	/	9	/	/
Cn1c(SCC(=O)NCCN2CCCCC2)nc2cccnc21	-4	/	/	/	/	-4	/	/
Cc1cc(C)n(C(=O)CCCC(=O)n2nc(C)cc2C)n1	1	23	54*	1	-1	5	92	i
COc1ccc(-c2onc(C)c2-c2ccc(C(=O)OC(C)C)o2)c(O)c1	2	7	4	-13	2	-6	118	i
O=C(OCc1nnc(-c2ccccc2)o1)c1ccc(CO)cc1	-2	-3	-12	0	1	-1	98	i
O=S1(=O)c2c(cccc2N2CCC[C@H]2CO)O[C@@H]2CCN1C2	9	/	/	/	/	2	/	/
COC(=O)NC1(C(F)(F)F)C(=O)Nc2c1c(=O)n(C)c(=O)n2C (centres undefined)	-3	-2	59*	-7	-9	1	106	i
N#CC1=C(c2ccc(-c3ccccc3)cc2)COC1=O	-3	37	13	5	2	-2	/	/
Cc1cccc2sc(NC(=O)CN(C)S(=O)(=O)c3ccc(Br)s3)nc12	0	1	51*	-5	0	2	109	i
COC(=O)c1cc([N+](=O)[O-])c(-n2cncn2)c([N+](=O)[O-])c1	-3	1	50*	6	1	-1	34*	i
CCCC1CCC2(CC1)CCC2OC(=S)Nc1cccc(I)c1 (centres undefined)	-1	/	/	/	/	-2	/	/
COc1ccc(/C=C/C(=O)c2ccc3c(c2)OCO3)cc1OC	-3	4	22	-6	1	4	/	/
CCSCc1nnc(SCC(=O)Nc2cccc(C(C)=O)c2)n1C	-1	39	-2	0	-2	-2	/	/
Cc1ccccc1NC(=O)COc1ccc(S(=O)(=O)N2CCCC2)cc1C	2	-10	-1	1	-2	4	90	i
CC(C)Oc1cccc(C(=O)Nc2ccc(NC(=O)c3ccco3)cc2)c1	-4	18	-10	0	3	0	148	i
